Measurements collected from several papers.
Protocols differ between the studies behind these lines.
Target: NT-3 growth factor receptor (NTRK3, Homo sapiens, UniProt Q16288)

SMILES | read-out | action | method | concentration | measurement | value
COc1ncccc1-c1cnn2ccc(N3CCN(C(=O)OC(C)C)CC3)nc12 | binding |  | competition with immobilised ligand | 1 µM | remaining binding | 50%
C#Cc1n[nH]c2c(-c3cn([C@@H](C)c4ccccc4)c(=O)[nH]c3=O)cc(F)cc12 | enzyme activity | inhibitor |  | 0.1 µM | inhibition | 11.4%
O=c1[nH]c2ccccc2n1C1CCN(Cc2ccc(-c3[nH]c4cc5ncnc5cc4nc3-c3ccccc3)cc2)CC1 | cell-free assay |  |  | 0.5 µM | remaining signal | 116%
N#CC1(c2ccccn2)CCN(Cc2cc(C(=O)O)c(=O)n3ccccc23)CC1 | cell-free assay |  | competition with immobilised ligand | 1 µM | remaining binding | 70%
CC(C)(C)c1cc(C=C(C#N)C#N)cc(Br)c1O | enzyme activity | inhibitor |  | 0.5 µM | remaining activity | 104%
Cn1cncc1[C@@](O)(COc1ccc(C#N)cc1-c1ccc(OC(F)(F)F)cc1)c1ccc(C#N)cc1 | cell-free assay |  | competition with immobilised ligand | 1 µM | remaining binding | 99%
Cc1nn(C)cc1-c1nc2c(N3CCN(Cc4ccc(Cl)cc4)CC3)c(Cl)cnc2[nH]1 | binding |  | competition with immobilised ligand | 1 µM | remaining binding | 57%
Cn1cc(-c2cc(F)cc(N3CCn4c(cc5c4CCCC5)C3=O)c2CO)cc(Nc2ccc(N3CCN(C4COC4)CC3)cn2)c1=O | enzyme activity | inhibitor |  | 0.1 µM | inhibition | 15%
C#Cc1n[nH]c2c(-c3cn(C(C)c4ccccn4)c(=O)[nH]c3=O)cc(F)cc12 (centres unmarked) | enzyme activity | inhibitor |  | 1 µM | inhibition | 12.3%
Cn1cc(-c2cccc(N3CCc4c(sc5c4CC(C)(C)C5)C3=O)c2CO)cc(Nc2ccncn2)c1=O | enzyme activity | inhibitor |  | 1 µM | inhibition | -8%
Nc1ncc(-c2nc(N3CCOCC3)nc(N3CCOCC3)n2)c(C(F)F)n1 | cell-free assay |  | competition with immobilised ligand | 10 µM | remaining binding | 87%
